Source: PubChem
Sampled rows, rich in hits. Any-hit rate of the full collection: about 1.6%.
GALR2 agonist = GALR2 (human) receptor agonism; activation, % (concentration not given with the values); O43603; GALR2-expressing cells, agonist activation read-out; hit rate 0.48% among 140,000; AID 803; in the data active means activation above about 5%, passing the limit was not always enough;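 further: 0% = vehicle buffer wells and 100% = reference agonist at full effect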
Target sequence (O43603 whole entry, looked up): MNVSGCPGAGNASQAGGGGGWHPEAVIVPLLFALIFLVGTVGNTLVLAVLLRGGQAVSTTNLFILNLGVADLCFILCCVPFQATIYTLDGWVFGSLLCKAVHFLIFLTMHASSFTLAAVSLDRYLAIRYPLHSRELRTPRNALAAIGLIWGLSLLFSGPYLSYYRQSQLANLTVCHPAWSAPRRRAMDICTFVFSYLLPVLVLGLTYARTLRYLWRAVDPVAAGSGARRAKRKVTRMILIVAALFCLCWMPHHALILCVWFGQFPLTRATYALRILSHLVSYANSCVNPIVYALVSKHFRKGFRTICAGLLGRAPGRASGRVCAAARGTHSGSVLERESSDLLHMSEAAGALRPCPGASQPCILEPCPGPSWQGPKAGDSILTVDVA
S1P2 agonist = S1P2 (human) receptor agonism; S1P2-expressing cell line, agonist reporter read-out; activation, % at 4.5 µM; hit rate 0.46% among 97,000; in the data active means activation above about 16%;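 further: 0% = vehicle low control and 100% = maximal reference agonist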
HIV Rev-RRE inh = disrupts HIV-1 Rev binding to RRE RNA | hit rate 0.79% among 97,000 | Rev peptide-RRE RNA binding, FRET | inhibition, % at 8 µM | P05866 | AID 704;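 active means inhibition above the screen-wide mean plus 3 SD, cut at about 35% in these data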;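 further: 0% = median DMSO wells and 100% = median Neomycin B control wells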
Target sequence (P05866 whole entry, looked up): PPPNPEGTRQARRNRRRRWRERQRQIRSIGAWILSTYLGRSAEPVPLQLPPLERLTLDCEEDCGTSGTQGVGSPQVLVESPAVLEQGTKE
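Assay system: Labelled RRE RNA duplex and labelled Rev peptide | Times: 5 min preincubation and 15 min binding, 25 °C | Detection: FRET, ex 480 nm, em 540 and 671 nm | Evaluation: % inhibition of FRET ratio versus controls | Benchmarks: DMSO wells as 0% and neomycin B wells as 100% inhibition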
S1P2 blocker = S1P2 (human) receptor antagonism. inhibition, % at 5 µM. O95136. AID 736. cell-based S1P2 antagonist assay, inhibition at 5 uM. hit rate 0.21% among 97,000; in the data active means inhibition above about 45%;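 further: CRE beta-lactamase reporter cells expressing human S1P2 stimulated with S1P; 0% = agonist at EC80 alone and 100% = agonist plus reference antagonist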
GALR2 antag = GALR2 (human) receptor antagonism | hit rate 0.39% among 140,000 | GALR2-expressing cells, antagonist mode | inhibition, % at 4 µM | AID 828; in the data active means inhibition above about 27%;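 further: cells stimulated with galanin 1-16 at roughly its EC80; 0% = agonist challenge control and 100% = basal control without agonist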
An asterisk follows results filed as active; . = no result shown; [ ] = another dose, or the depositor's remark.

SMILES | GALR2 agonist | S1P2 agonist | HIV Rev-RRE inh | S1P2 blocker | GALR2 antag
CCN(CC)S(=O)(=O)c1ccc(OC)c(NC(=S)Nc2cccc(C)c2C)c1 | -1 | . | . | . | 2
O=S(=O)(Nc1ccc(-n2cccc2)cc1)c1ccccc1 | -4 | -6 | 3 | 5 | 4
O=C(CC1CCCCC1)Nc1ccccc1-c1ccccc1 | 1 | . | . | . | -7
Cc1noc2ncnc(Sc3ccccc3Cl)c12 | -2 | -8 | -2 | 55* | 10
COc1ccc(/C=C/C(=O)Nc2sc3c(c2C(=O)NCc2cccnc2)CCCC3)cc1 | -1 | -9 | -5 | 6 | 5
O=C(Nc1cccc(NC(=S)NC(=O)c2cccs2)c1)c1ccccc1 | -1 | . | . | . | -8
Cc1cc(NCCOCCO)n2ncc(-c3ccc(Cl)cc3)c2n1 | -1 | 18* | 11 | -42 | -7
Nn1c(Nc2ccccc2)nc2ccccc2c1=O | -1 | -10 | 5 | 4 | 13
CNC(=S)N1CCN(C(=O)C2CCCO2)CC1 (stereo unspecified) | -2 | . | . | . | -2
CCOC(=O)N1CCN(CCC(=O)Nc2cc([N+](=O)[O-])ccc2OC)CC1 | 1 | . | . | . | -14
CC(C)CCNC(=O)CO/N=C/c1ccccc1OC(F)F | -1 | . | . | . | -8
Cc1ccc(-n2c(=O)c(C#N)cc3c(=O)n4ccccc4nc32)cc1 | 8.7* | . | . | . | -5
COc1ccccc1OCC(=O)c1[nH]c(C)c(C(C)=O)c1C | -2 | -3 | 6 | 51* | -1
Cc1ccc(CNC(=O)c2cc3c(=O)n4ccccc4nc3n(CC3CCCO3)c2=N)cc1 (stereo unspecified) | 8.3* | . | . | . | -12
CCN(CC)S(=O)(=O)c1ccc(Oc2ccc(S(=O)(=O)N(CC)CC)cc2)cc1 | -1 | -4 | 6 | 72* | 6
CCC(CC)NC(=O)COC(=O)c1ccc(NS(=O)(=O)c2ccc3c(c2)OCCO3)cc1 | -1 | 1 | 5 | -9 | 5
O=c1/c(=C\c2ccc(O)cc2)sc2n1C(c1ccccc1)C(c1ccccc1)=NN=2 (stereo unspecified) | -2 | -8 | 41* | 25 | 7
COc1ccc(C2C=C(c3ccc(C)cc3)Nc3ncnn32)cc1 (stereo unspecified) | -1 | -7 | 56* | 20 | 19
O=C(c1sc2cccc(F)c2c1Cl)N1CCN(c2ncccn2)CC1 | 0 | . | . | . | -4
CCOc1ccc(NCc2nnc(SCC(=O)Nc3nc(-c4ccccc4)cs3)n2-c2ccccc2)cc1 | 1 | . | . | . | -5
C=CCn1c(N)c(C(=O)Nc2cccc(C)c2)c2nc3ccccc3nc21 | 14* | 52* | 16 | -50 | -7
CCCc1cc(=O)[nH]c(-n2[nH]c3c(c2=O)CCCC3)n1 | -1 | -3 | 69* | 7 | 11
COc1ccc(-c2nc(NC(=O)c3n[nH]c(=O)c4ccccc34)sc2C)cc1 | 2 | . | . | . | 8
Cc1cc(C)n2c(Br)c(CSc3nc4ccccc4o3)nc2n1 | -1 | 17* | 8 | -37 | -5
CC(C)CNC(=O)c1ccccc1NC(=O)/C=C/c1cccc([N+](=O)[O-])c1 | -1 | . | . | . | 6
SMILES | GALR2 agonist | S1P2 agonist | HIV Rev-RRE inh | S1P2 blocker | GALR2 antag
COc1cc2c(cc1OC)C(c1cc3ccccc3oc1=O)=NC(C)(C)C2 | 0 | 33* | 6 | -58 | 13
CC(C)(C)Nc1nc(N2CCCC2)nc(N2CCCC2)n1 | -1 | -7 | 8 | 47* | 4
COC(=O)c1ccc2c(c1)C(C)(C)C(/C=C/c1ccc(O)cc1)=[N+]2C | 6.8* | 6 | 79*[fluorescence artefact?] | 37 | 25
Cn1cccc1/C=C1\CC(C(C)(C)C)C/C(=C\c2cccn2C)C1=O (stereo unspecified) | -3 | -10 | 125*[fluorescence artefact?] | 15 | -8
O=c1cc(CNCCCO)c2ccccc2[nH]1 | 0 | 23* | 3 | -8 | -1
NS(=O)(=O)c1ccc(N2N=C(c3ccc(Br)cc3)CC2c2ccc(F)cc2)cc1 (stereo unspecified) | 156* | 161* | 6 | -115 | -38
Cc1cc(/C=C(/C#N)c2nc3ccccc3[nH]2)c(C)n1-c1cccc([N+](=O)[O-])c1 | 0 | 30* | 4 | -13 | -3
COc1ccc(CCn2c(N)c(C(=O)NCc3ccco3)c3nc4ccccc4nc32)cc1 | 1 | . | . | . | 4
O/N=C1/C2C3C(Br)C4C5CC(C1C53)C24 (stereo unspecified) | -1 | . | . | . | 15
CN1Cc2cccc3c2C(Cc2ccccc2S3)C1 (stereo unspecified) | 1 | . | . | . | -3
O=S1(=O)C=C(Sc2nc3cc(Cl)ccc3o2)c2ccccc21 | -1 | -11 | 7 | 94* | 10
Cc1cccc(N2C(=O)c3cccc4c(N5CCCCC5)c([N+](=O)[O-])cc(c34)C2=O)c1C | 1 | . | . | . | -3
Cc1ccc(OC(=O)C2c3ccccc3Oc3ccccc32)cc1C | 1 | . | . | . | 8
CCn1c(=O)c(C(=O)Nn2c(C)nc3ccccc3c2=O)c(O)c2ccccc21 | 0 | . | . | . | 2
COc1ccc(C(=O)C(CO)Oc2ccccc2OC)cc1OC (stereo unspecified) | -2 | 19* | 4 | 13 | -7
CCN1/C(=C/c2ccc3ccccc3[n+]2CC)C=Cc2ccccc21 | 0 | -2 | 18 | 81* | 24
COc1ccc(C2=CC(c3ccc(C)cc3)n3nnnc3N2)cc1 (stereo unspecified) | -3 | -2 | 47* | 2 | -5
CCOc1cccc(OCCCCn2ccnc2)c1 | -1 | 83* | 4 | 9 | 2
C=CCn1c(N)cc(=O)nc1SCC(=O)Nc1ccccc1 | -4 | 80* | 10 | -9 | -6
COCC(=O)Nc1nc2n(n1)C(c1ccc(Cl)cc1)CC(c1ccc(OC)cc1)N2 (stereo unspecified) | -1 | -8 | 36* | 6 | -3
Nc1nc(-c2ccccc2)cn1N | -1 | -1 | 4 | 5 | -16
Cc1cc(/C=C2\SC(=S)NC2=O)c(C)n1C | -3 | -3 | 54* | 8 | -3
CC(C)OCCCNC(=O)c1c(N)n(/N=C/c2cccs2)c2nc3ccccc3nc12 | 3 | 18* | -4 | -28 | -18
Cc1cc(N2C(=O)C3C4CC(C(Br)C4Br)C3C2=O)no1 (stereo unspecified) | 0 | . | . | . | 2
CCCCN(CCCC)C(=S)NC(=O)c1ccccc1Cl | -1 | . | . | . | 6
SMILES | GALR2 agonist | S1P2 agonist | HIV Rev-RRE inh | S1P2 blocker | GALR2 antag
Cc1nn(C)cc1/C=C1\SC(=S)NC1=O | -1 | 3 | 2 | -14 | -24
Cc1ccc(C(=O)/C=C/c2ccc(-c3ccc(C)cc3)o2)cc1 | -1 | . | . | . | -6
CCN(CC)c1ccc(/C=N/N(c2ccccc2)c2ccccc2)c(O)c1 | 0 | . | . | . | 9
COc1cc(N2CCCC2)c(OC)cc1/C=C(/C#N)c1cccc(F)c1 | -3 | -4 | 117*[fluorescence artefact?] | 9 | 5
CCNc1ccc2noc3c2c1C(=O)c1ccccc1-3 | 1 | -1 | 138*[fluorescence artefact?] | -34 | 0
COc1ccc(Cl)cc1CN1CCN(c2nc(C)cc(C)c2C#N)CC1 | 0 | 0 | 40* | 1 | -11
